Tested on: HEp-2 RSV Long CPE inhibition, luminescence viability
Experiment: RSV cytopathic effect inhibition in HEp-2 cells, dose response, cell-based, synthesized compounds, set 13 (AID 588455)
Method in brief: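 Test system: RSV Long-infected HEp-2 cells; reagent: RSV strain Long virus at MOI 0.45; times: 6 days of virus and compound exposure at 37 °C; technique: luminescent CPE signal; read-out basis: % CPE inhibition and IC50 (4-parameter fit, 0–100 fixed)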

Structure (SMILES) | IC50 [nM]
COCCCNC(=O)c1ccc(Cn2c(=O)c3ccccc3n(Cc3ccc(Br)cc3)c2=O)cc1 | 480
COCCCNC(=O)c1ccc(Cn2c(=O)c3ccccc3n(Cc3ccc([N+](=O)[O-])cc3)c2=O)cc1 | 480
COCCCNC(=O)c1ccc(Cn2c(=O)c3ccccc3n(Cc3ccc(Cl)cc3)c2=O)cc1 | 970
